Converted amounts (≈) assume the structure as drawn.
Columns and labels:
Trichoderma viride [1] = assay: Antifungal activity against Trichoderma viride IAM 5061 after 72 hrs by serial dilution technique; type: functional; conditions: IAM 5061, 72 h
Outline: (§1)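 Serial dilution in malt broth; compounds from 1 mg/ml stocks in 5% DMSO; 72 h at 28 °C. MIC is the lowest concentration with no visible growth under a binocular microscope. Run in duplicate, repeated three times.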

Aspergillus fumigatus [2] = assay: Antifungal activity against Aspergillus fumigatus after 72 hrs by serial dilution technique; type: functional; outline: as §1
Staphylococcus aureus [3] = assay: Bactericidal activity against Staphylococcus aureus ATCC 6538 after 72 hrs by serial subcultivation method; type: functional; conditions: ATCC 6538, 72 h
Listeria monocytogenes [4] = assay: Bactericidal activity against Listeria monocytogenes NCTC 7973 after 72 hrs by serial subcultivation method; type: functional; conditions: NCTC 7973, 72 h
Penicillium ochrochloron [5] = assay: Fungicidal activity against Penicillium ochrochloron ATCC 9112 after 72 hrs by serial subcultivation method; type: functional; conditions: ATCC 9112, 72 h
Talaromyces funiculosus [6] = assay: Antifungal activity against Penicillium funiculosum ATCC 36839 after 72 hrs by serial dilution technique; type: functional; conditions: ATCC 36839, 72 h; outline: as §1
Mus musculus [7] = assay: Acute toxicity in AKR mouse up to 0.5 mmol/kg, ip; type: organism-based; conditions: in vivo
Aspergillus flavus [8] = assay: Antifungal activity against Aspergillus flavus ATCC 9643 after 72 hrs by serial dilution technique; type: functional; conditions: ATCC 9643, 72 h; outline: as §1
Pseudomonas aeruginosa [9] = assay: Bactericidal activity against Pseudomonas aeruginosa ATCC 27853 after 72 hrs by serial subcultivation method; type: functional; conditions: ATCC 27853, 72 h
Talaromyces funiculosus [10] = assay: Fungicidal activity against Penicillium funiculosum ATCC 36839 after 72 hrs by serial subcultivation method; type: functional; conditions: ATCC 36839, 72 h
Aspergillus niger [11] = assay: Antifungal activity against Aspergillus niger ATCC 6275 after 72 hrs by serial dilution technique; type: functional; conditions: ATCC 6275, 72 h; outline: as §1
Mus musculus [12] = assay: Antiinflammatory activity in AKR mouse assessed as inhibition of carrageenan-induced paw edema at 0.01 mmol/kg, ip measured after 3.5 hrs of carrageenan-challenge; type: functional
Outline: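 AKR mice of both sexes (pregnant females excluded), 6-10 per group, fasted during the experiment. Edema induced by intradermal 0.05 mL of 2% carrageenin into the right hind paw. Compound given at 0.01 mmol/kg ip, suspended in water with Tween-80, at the same time as carrageenin.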

Aspergillus niger [13] = assay: Fungicidal activity against Aspergillus niger ATCC 6275 after 72 hrs by serial subcultivation method; type: functional; conditions: ATCC 6275, 72 h
Listeria monocytogenes [14] = assay: Antibacterial activity against Listeria monocytogenes NCTC 7973 after 24 hr by microdilution test; type: functional; conditions: NCTC 7973, 24 h
Outline: (§2)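 Broth microdilution in LB medium, about 1.0×10^4 cfu per well; compounds from 1 mg/ml stocks in 5% DMSO. Incubated 24 h. MIC is the lowest concentration with no visible growth under a binocular microscope. Run in duplicate, repeated three times.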

Escherichia coli [15] = assay: Bactericidal activity against Escherichia coli ATCC 35210 after 72 hrs by serial subcultivation method; type: functional; conditions: ATCC 35210, 72 h
Glycine max = assay: (§3) Inhibition of soybean lipoxygenase assessed as inhibition of sodium linolate conversion to 13-hydroperoxylinoleic acid after 4 mins by spectrophotometry
[16] = as §3; parameters: species or system Glycine max; conditions: read-out: IC50
Aspergillus flavus [17] = assay: Fungicidal activity against Aspergillus flavus ATCC 9643 after 72 hrs by serial subcultivation method; type: functional; conditions: ATCC 9643, 72 h
Pseudomonas aeruginosa [18] = assay: Antibacterial activity against Pseudomonas aeruginosa ATCC 27853 after 24 hr by microdilution test; type: functional; conditions: ATCC 27853, 24 h; outline: as §2
Trichoderma viride [19] = assay: Fungicidal activity against Trichoderma viride IAM 5061 after 72 hrs by serial subcultivation method; type: functional; conditions: IAM 5061, 72 h
[20] = target: T1, Prostaglandin G/H synthase 1 (Ovis aries) (UniProt P05979); assay: (§4) Inhibition of ovine COX1 assessed as inhibition of PGF2a production by enzyme immunoassay; parameters: concentration or dose not given beside the values; conditions: concentration not given here
T1 sequence (whole entry): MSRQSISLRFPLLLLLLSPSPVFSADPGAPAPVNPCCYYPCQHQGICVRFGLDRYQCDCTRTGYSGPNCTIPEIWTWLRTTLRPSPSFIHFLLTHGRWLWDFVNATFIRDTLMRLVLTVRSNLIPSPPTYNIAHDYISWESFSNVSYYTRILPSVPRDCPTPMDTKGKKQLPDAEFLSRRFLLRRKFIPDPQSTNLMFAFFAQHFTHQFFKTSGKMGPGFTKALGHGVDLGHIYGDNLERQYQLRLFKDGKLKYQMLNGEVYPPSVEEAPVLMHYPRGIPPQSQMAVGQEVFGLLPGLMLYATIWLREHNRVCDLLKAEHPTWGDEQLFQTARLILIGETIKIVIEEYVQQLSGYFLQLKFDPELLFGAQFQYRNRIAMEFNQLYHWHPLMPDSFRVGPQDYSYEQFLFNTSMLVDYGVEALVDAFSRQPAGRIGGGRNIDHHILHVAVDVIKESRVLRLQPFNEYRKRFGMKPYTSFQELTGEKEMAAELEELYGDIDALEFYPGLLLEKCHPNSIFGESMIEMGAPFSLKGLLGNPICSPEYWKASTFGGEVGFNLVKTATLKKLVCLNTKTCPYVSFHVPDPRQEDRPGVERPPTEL
Outline: (§5)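 Ovine COX-1 from a commercial screening kit, tested with 0.1 µM arachidonic acid, which is below the saturating level. COX-derived PGH2 is reduced by SnCl2 to PGF2a, quantified by enzyme immunoassay with a broad prostaglandin antibody. At least triplicate.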

[21] = target: T2, Prostaglandin G/H synthase 1 (Ovis aries, UniProt P05979); assay: as §4; outline: as §5
T2 sequence (P05979 whole entry): T1 sequence (whole entry)

Micrococcus flavus [22] = assay: Bactericidal activity against Micrococcus flavus ATCC 10240 after 72 hrs by serial subcultivation method; type: functional; conditions: ATCC 10240, 72 h
Escherichia coli [23] = assay: Antibacterial activity against Escherichia coli ATCC 35210 after 24 hr by microdilution test; type: functional; conditions: ATCC 35210, 24 h; outline: as §2
Micrococcus flavus [24] = assay: Antibacterial activity against Micrococcus flavus ATCC 10240 after 24 hr by microdilution test; type: functional; conditions: ATCC 10240, 24 h; outline: as §2
Bacillus cereus [25] = assay: Antibacterial activity against Bacillus cereus clinical isolate after 24 hr by microdilution test; type: functional; outline: as §2
Staphylococcus aureus [26] = assay: Antibacterial activity against Staphylococcus aureus ATCC 6538 after 24 hr by microdilution test; type: functional; conditions: ATCC 6538, 24 h; outline: as §2
Aspergillus fumigatus [27] = assay: Fungicidal activity against Aspergillus fumigatus after 72 hrs by serial subcultivation method; type: functional
Bacillus cereus [28] = assay: Bactericidal activity against Bacillus cereus clinical isolate after 72 hrs by serial subcultivation method; type: functional
Penicillium ochrochloron [29] = assay: Antifungal activity against Penicillium ochrochloron ATCC 9112 after 72 hrs by serial dilution technique; type: functional; conditions: ATCC 9112, 72 h; outline: as §1

Structure (SMILES)	MIC (Trichoderma viride [1])	MIC (Aspergillus fumigatus [2])	MBC (Staphylococcus aureus [3])	MBC (Listeria monocytogenes [4])	MFC (Penicillium ochrochloron [5])	MIC (Talaromyces funiculosus [6])	Activity (Mus musculus [7])	MIC (Aspergillus flavus [8])	MBC (Pseudomonas aeruginosa [9])	MFC (Talaromyces funiculosus [10])	MIC (Aspergillus niger [11])	inhibition in vivo at 10 µmol/kg (Mus musculus [12])	MFC (Aspergillus niger [13])	MIC (Listeria monocytogenes [14])	MBC (Escherichia coli [15])	inhibition (Glycine max)	IC50 [16]	MFC (Aspergillus flavus [17])	MIC (Pseudomonas aeruginosa [18])	MFC (Trichoderma viride [19])	other results
O=C1N/C(=N\c2nccs2)S/C1=C\c1cccc(Cl)c1Cl	28.1 µM (≈ 10 µg/mL)	56.2 µM (≈ 20 µg/mL)	84.2 µM (≈ 30 µg/mL)	84.2 µM (≈ 30 µg/mL)	56.2 µM (≈ 20 µg/mL)	28.1 µM (≈ 10 µg/mL)	Non-toxic	42.1 µM (≈ 15 µg/mL)	56.2 µM (≈ 20 µg/mL)	56.2 µM (≈ 20 µg/mL)	42.1 µM (≈ 15 µg/mL)	45%	56.2 µM (≈ 20 µg/mL)	70.2 µM (≈ 25 µg/mL)	70.2 µM (≈ 25 µg/mL)	41%	143 µM	56.2 µM (≈ 20 µg/mL)	28.1 µM (≈ 10 µg/mL)	56.2 µM (≈ 20 µg/mL)	inhibition [20]: 100%; IC50 [21]: 10 µM; MBC (Micrococcus flavus [22]): 84.2 µM (≈ 30 µg/mL); MIC (Escherichia coli [23]): 56.2 µM (≈ 20 µg/mL); MIC (Micrococcus flavus [24]): 56.2 µM (≈ 20 µg/mL); MIC (Bacillus cereus [25]): 56.2 µM (≈ 20 µg/mL); MIC (Staphylococcus aureus [26]): 70.2 µM (≈ 25 µg/mL); MFC (Aspergillus fumigatus [27]): 70.2 µM (≈ 25 µg/mL); MBC (Bacillus cereus [28]): 70.2 µM (≈ 25 µg/mL); MIC (Penicillium ochrochloron [29]): 42.1 µM (≈ 15 µg/mL)
O=C1N/C(=N\c2nccs2)S/C1=C\c1ccc(Cl)cc1Cl	28.1 µM (≈ 10 µg/mL)	42.1 µM (≈ 15 µg/mL)	70.2 µM (≈ 25 µg/mL)	84.2 µM (≈ 30 µg/mL)	56.2 µM (≈ 20 µg/mL)	28.1 µM (≈ 10 µg/mL)	Non-toxic	42.1 µM (≈ 15 µg/mL)	70.2 µM (≈ 25 µg/mL)	56.2 µM (≈ 20 µg/mL)	42.1 µM (≈ 15 µg/mL)	9.9%	56.2 µM (≈ 20 µg/mL)	70.2 µM (≈ 25 µg/mL)	56.2 µM (≈ 20 µg/mL)	54%	122 µM	56.2 µM (≈ 20 µg/mL)	28.1 µM (≈ 10 µg/mL)	42.1 µM (≈ 15 µg/mL)	inhibition [20]: 98%; IC50 [21]: 32 µM; MBC (Micrococcus flavus [22]): 98.2 µM (≈ 35 µg/mL); MIC (Escherichia coli [23]): 21.1 µM (≈ 7.52 µg/mL); MIC (Micrococcus flavus [24]): 84.2 µM (≈ 30 µg/mL); MIC (Bacillus cereus [25]): 28.1 µM (≈ 10 µg/mL); MIC (Staphylococcus aureus [26]): 56.2 µM (≈ 20 µg/mL); MFC (Aspergillus fumigatus [27]): 56.2 µM (≈ 20 µg/mL); MBC (Bacillus cereus [28]): 56.2 µM (≈ 20 µg/mL); MIC (Penicillium ochrochloron [29]): 42.1 µM (≈ 15 µg/mL)
